Values after ≈ are worked out from the molar mass of the structure shown.
What was measured:
Type in all cases: functional
Escherichia coli [1] = assay: Relative sensitizing activity against Escherichia coli was determined as a percent of pPMBN (50 ug/mL) as a control
Outline: (§1)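 Clinical isolates at 1 × 10^5 CFU per well, in ISB with a 2-fold serial dilution (1000-0.5 µg/mL) of novobiocin. Peptide added at 50 µg/mL final. Incubated 20 h at 37 °C and read by visible growth. Sensitizing activity is the fold drop in novobiocin MIC with versus without peptide, expressed as percent of that given by 50 µg/mL pPMBN.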

Escherichia coli [2] = assay: Minimal inhibitory concentration of compound required against Escherichia coli was evaluated; Inactive
Outline: (§2)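 Clinical isolates grown on nutrient agar and kept at 4 °C. Overnight culture in isotonic sensitest broth (ISB) adjusted to 1 × 10^5 CFU/mL and inoculated into wells holding a 2-fold serial dilution (1000-0.5 µg/mL) of test agent in ISB. Incubated 20 h at 37 °C. MIC is the lowest concentration with no visible growth. 4-8 separate tests, varying by no more than one dilution.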

Klebsiella pneumoniae [3] = assay: Relative sensitizing activity against Klebsiella pneumoniae was determined as a percent of pPMBN (50 ug/mL) as a control; outline: as §1
Klebsiella pneumoniae [4] = assay: Minimal inhibitory concentration of compound required against Klebsiella pneumoniae was evaluated; Inactive; outline: as §2
Pseudomonas aeruginosa = assay: Minimal inhibitory concentration of compound required against Pseudomonas aeruginosa was evaluated
Outline: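 P. aeruginosa clinical isolate kept on nutrient agar at 4 °C. Overnight culture in isotonic sensitest broth adjusted to 1 × 10^5 CFU/mL and added to serial 2-fold dilutions (1000-0.5 µg/mL) of test agent in the same broth. MIC is the lowest concentration with no visible growth after 20 h at 37 °C. 4-8 separate tests, varying by no more than one dilution.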

Escherichia coli [5] = assay: Antimicrobial activity against Escherichia coli (Escherichia coli); outline: as §2
Klebsiella pneumoniae [6] = assay: Antimicrobial activity against Klebsiella pneumoniae (Klebsiella pneumoniae); outline: as §2
Escherichia coli [7] = assay: Inhibitory concentration required to displace dansyl-PMBN (0.55 uM) from maximal specific binding to Escherichia coli LPS
Outline: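 Fluorescence displacement assay. E. coli LPS (3 µg/mL, ~2 × 10^-7 M) in 5 mM HEPES pH 7.2 was pre-equilibrated with dansyl-PMBN (0.55 µM). Peptide was added stepwise at 5-min intervals from 1 × 10^-5 to 1 × 10^-3 M stocks. Fluorescence read at excitation 340 nm and emission 485 nm after each addition. Percent inhibition was plotted against concentration to give maximal and 50% displacement. 2-3 repeats.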

CC(C)C[C@@H]1NC(=O)[C@@H](Cc2ccccc2)NC(=O)[C@H](CCN)NC(=O)[C@@H](NC(=O)[C@H](CCN)NC(=O)[C@@H](N)[C@@H](C)O)CCNC(=O)[C@H]([C@@H](C)O)NC(=O)[C@H](CCN)NC(=O)[C@H](CCN)NC1=O (stereo in doubt; form 1)
Activity (Escherichia coli [1]): 100%
MIC (Escherichia coli [2]): ≥ 1000 µg/mL
Activity (Klebsiella pneumoniae [3]): 100%
MIC (Klebsiella pneumoniae [4]): ≥ 1000 µg/mL
MIC (Pseudomonas aeruginosa): 8 µg/mL (≈ 8.31 µM)

CO[C@@H]1[C@@H](OC(N)=O)[C@@H](O)[C@H](Oc2ccc3c(O)c(NC(=O)c4ccc(O)c(CC=C(C)C)c4)c(=O)oc3c2C)OC1(C)C [NOVOBIOCIN]
MIC (Escherichia coli [1]): 125 µg/mL
MIC (Escherichia coli [5]): 125 µg/mL (≈ 204 µM)
MIC (Klebsiella pneumoniae [6]): 250 µg/mL (≈ 408 µM)
MIC (Klebsiella pneumoniae [3]): 62 µg/mL

CC(C)C[C@@H]1NC(=O)[C@@H](Cc2ccccc2)NC(=O)[C@@H](NC(=O)[C@H](CCN)NC(=O)[C@H](CCN)NC(=O)[C@@H](N)[C@@H](C)O)CCNC(=O)[C@H]([C@@H](C)O)NC(=O)[C@H](CCN)NC(=O)[C@H](CCN)NC1=O
IC50 (Escherichia coli [7]; Escherichia coli): 15 µM

CC(C)C[C@@H]1NC(=O)[C@@H](Cc2ccccc2)NC(=O)[C@H](CN)NC(=O)[C@@H](NC(=O)[C@H](CN)NC(=O)[C@@H](N)[C@@H](C)O)CNC(=O)[C@H]([C@@H](C)O)NC(=O)[C@H](CN)NC(=O)[C@H](CN)NC1=O
IC50 (Escherichia coli [7]; Escherichia coli): 30 µM

CC(C)C[C@@H]1NC(=O)[C@@H](Cc2ccccc2)NC(=O)[C@H](CCN=C(N)N)NC(=O)[C@@H](NC(=O)[C@H](CCN=C(N)N)NC(=O)[C@@H](N)[C@@H](C)O)CCNC(=O)[C@H]([C@@H](C)O)NC(=O)[C@H](CCN=C(N)N)NC(=O)[C@H](CCN=C(N)N)NC1=O
IC50 (Escherichia coli [7]; Escherichia coli): 3.8 µM

CC(C)C[C@@H]1NC(=O)[C@@H](Cc2ccccc2)NC(=O)[C@H](CCN)NC(=O)[C@@H](NC(=O)[C@H](CCN)NC(=O)[C@@H](N)[C@@H](C)O)CCNC(=O)[C@H]([C@@H](C)O)NC(=O)[C@H](CCN)NC(=O)[C@H](CCN)NC1=O (stereo in doubt; form 2)
IC50 (Escherichia coli [7]): 3 µM

CC(C)C[C@@H]1NC(=O)[C@@H](Cc2ccccc2)NC(=O)[C@H](CCCN)NC(=O)[C@@H](NC(=O)[C@H](CCCN)NC(=O)[C@@H](N)[C@@H](C)O)CCCNC(=O)[C@H]([C@@H](C)O)NC(=O)[C@H](CCCN)NC(=O)[C@H](CCCN)NC1=O
IC50 (Escherichia coli [7]; Escherichia coli): 25 µM

CC(C)C[C@@H]1NC(=O)[C@@H](Cc2ccccc2)NC(=O)[C@H](CCCCN)NC(=O)[C@@H](NC(=O)[C@H](CCCCN)NC(=O)[C@@H](N)[C@@H](C)O)CCNC(=O)[C@H]([C@@H](C)O)NC(=O)[C@H](CCN)NC(=O)[C@H](CCN)NC1=O
IC50 (Escherichia coli [7]; Escherichia coli): 14 µM

CC(C)C[C@@H]1NC(=O)[C@@H](Cc2ccccc2)NC(=O)[C@H](CCCCN)NC(=O)[C@@H](NC(=O)[C@H](CCCCN)NC(=O)[C@@H](N)[C@@H](C)O)CCCCNC(=O)[C@H]([C@@H](C)O)NC(=O)[C@H](CCCCN)NC(=O)[C@H](CCCCN)NC1=O
IC50 (Escherichia coli [7]; Escherichia coli): 35 µM

Reference: ChEMBL document CHEMBL1133010, “Structure-function studies of polymyxin B nonapeptide: implications to sensitization of gram-negative bacteria” (J Med Chem, 2000)
